GPR7 antag – GPR7 receptor antagonists, primary screen, cell-based, fluorescence, single concentration. actives 1.1% (n = 290,000). Neuropeptides B/W receptor type 1 (Homo sapiens), P48145. GPR7-expressing cells, fluorescence antagonist assay. inhibition, % at 4.4 µM; in the data active means inhibition above about 16%, passing the limit was not always enough;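 further: cells stimulated with the agonist NPW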
OX1R antag-1 – OX1R (HCRTR1) antagonists, primary screen, fluorescence, CHO/OX1R cells, Fluo-8 calcium, orexin A; Fluo-8 calcium fluorescence; actives 0.43% (n = 330,000); inhibition, % at 5 µM; Orexin/Hypocretin receptor type 1 (Homo sapiens), O43613;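 active means inhibition above its plate's threshold, mean inhibition of all tested compounds on the plate plus 3 SD, cut at about 37% in these data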
OX1R antag-2 – antagonists of human orexin 1 receptor (OX1R); OX1R-expressing cells, FRET antagonist read-out; inhibition, % at 6.6 µM; Orexin/Hypocretin receptor type 1 (Homo sapiens), O43613; actives 1.8% (n = 330,000); AID 485270, 2010; in the data active means inhibition mostly above about 38%, no sharp cut-off; inactive means mostly below about 40%
CHO parental Ca – ATP-evoked calcium signal inhibitors, parental CHO, primary screen, counter-screen for OX1R antagonist project, cell-based, fluorescence, Fluo-8 calcium dye | inhibition, % at 5.6 µM | parental CHO-K1, ATP-induced calcium, Fluo-8 fluorescence | actives 0.63% (n = 330,000);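 active means inhibition above that plate's mean sample inhibition plus 3 SD, cut at about 26% in these data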
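Assay system: parental CHO cells; Read-out basis: percent inhibition of ATP-evoked calcium rise, normalized to controls; Benchmarks: ATP and no-ATP DMSO wells; Compound dosing: single nominal dose of 5.6 µM per compound; Signal: Fluo-8 calcium dye fluorescence; Also added: ATP as calcium-mobilizing challenge; Repeats: singlicate.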
TAAR1 antagonist – human TAAR1 antagonists, primary screen, Fluo-8 calcium fluorescence, CHO RD-HGA16 cells | AID 624466, 2012 | antagonist | actives 1.5% (n = 360,000) | inhibition, % at 3 µM | Trace amine-associated receptor 1 (Homo sapiens), Q96RJ0;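 active means inhibition above a per-plate cutoff, the mean inhibition of test compounds on that plate plus 3 SD, cut at about 49% in these data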
Target sequence (Q96RJ0 whole entry, looked up): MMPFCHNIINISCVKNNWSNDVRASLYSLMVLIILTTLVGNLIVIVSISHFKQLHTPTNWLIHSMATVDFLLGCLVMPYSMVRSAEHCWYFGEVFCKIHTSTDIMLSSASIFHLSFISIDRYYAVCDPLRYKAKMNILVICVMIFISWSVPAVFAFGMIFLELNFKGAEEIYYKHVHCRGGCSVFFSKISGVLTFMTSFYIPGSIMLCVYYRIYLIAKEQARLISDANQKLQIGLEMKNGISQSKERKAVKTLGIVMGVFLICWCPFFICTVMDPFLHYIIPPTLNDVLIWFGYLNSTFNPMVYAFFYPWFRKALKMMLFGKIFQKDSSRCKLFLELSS
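System: CHO RD-HGA16 cells bearing hTAAR1. Reagent: EC80 β-phenethylamine stimulus. Schedule: seeding 17-24 h prior, 75-min 37 °C, 30-min RT dye loading. Signal: Fluo-8 intracellular calcium dye fluorescence, real-time kinetic reads. Read-out: % inhibition from peak post-agonist over basal fluorescence ratio. Benchmarks: vehicle wells and EC80 agonist wells. Replicates: n of 1.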
TAAR1 agonist – human TAAR1 agonists, primary screen, Fluo-8 calcium fluorescence, CHO RD-HGA16 cells. actives 0.99% (n = 360,000). activation, % at 3 µM. Trace amine-associated receptor 1 (Homo sapiens), Q96RJ0. vehicle wells 0%, saturating PEA agonist 100%. AID 624467, 2012;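 active means activation above the mean activation of all test compounds in the run plus 3 SD, cut at about 38% in these data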
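Test system: RD-HGA16 (CHO) cells co-expressing Gα16 and hTAAR1 / Benchmarks: DMSO vehicle as 0%, PEA at EC100 as 100% / Repeats: no replicates (n 1) / Measure: % activation from peak over basal fluorescence ratio, DMSO-to-PEA scaled / Timing: 17-24 h plating, Fluo-8 75 min 37 °C, 30 min RT / Technique: kinetic Fluo-8 calcium fluorescence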
TAAR1 ag confirm – human TAAR1 agonists, retest of hits, confirmation, Fluo-8 calcium fluorescence, CHO RD-HGA16 cells; shares compounds with TAAR1 agonist; scaled: DMSO 0%, maximal phenethylamine 100%; activation, % at 3 µM; actives 82% (n = 2,400); AID 651783, 2012;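 active means activation above a cutoff set at the run's mean compound activation plus 3 SD, cut at about 39% in these data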
Ga16 ag counter – nonselective calcium mobilization agonists, CHO-Ga16 cells, counter-screen for hTAAR1 agonist project, cell-based, fluorescence, CHO-Ga16 parental line. Fluo-8 calcium fluorescence; normalized to maximal ATP response, DMSO zero. shares compounds with TAAR1 agonist. actives 50% (n = 2,400). activation, % at 3 µM;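 active means activation above the run cutoff, the mean activation over all tested wells plus 3 SD, cut at about 12% in these data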
TAAR1 desensitize – TAAR1 desensitization by agonist hits, confirmation, counter-screen for TAAR1 agonist project, cell-based, fluorescence, tachyphylaxis; shares compounds with TAAR1 agonist; CHO RD-HGA16 hTAAR1, Fluo-8 calcium, beta-PEA response inhibition; inhibition, % at 3 µM; actives 46% (n = 2,400);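 active means inhibition above the run cutoff, the mean inhibition of all test compounds plus 3 SD, cut at about 49% in these data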;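 further: beta-PEA stimulus applied at its EC80; loss of beta-PEA calcium signal after compound pretreatment read as receptor desensitization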
Ga16 antag count – inhibition of ATP-evoked calcium response in CHO-Ga16 cells, counter-screen for TAAR1 agonist project, cell-based, fluorescence | shares compounds with TAAR1 agonist | CHO-Ga16 ATP-induced calcium, Fluo-8 fluorescence | inhibition, % at 3 µM | actives 39% (n = 2,400) | AID 651952, 2012;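 active means inhibition above the plate's mean compound inhibition plus 3 SD, computed per plate, cut at about 22% in these data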
Large screens that a line does not name were inactive (follow-up assays come after a bar, where shown). Sampled rows, rich in hits. Any-hit rate of the full collection: about 4.6%.

CC1=NN(c2ccccc2)C(=O)/C1=C\C=C1/N(C)c2ccccc2C1(C)C	OX1R antag-1 42, CHO parental Ca 28, TAAR1 antagonist 50, TAAR1 agonist 84 | TAAR1 ag confirm 67 | Ga16 ag counter 45 | TAAR1 desensitize 57 | Ga16 antag count 49
CCOC(=O)[C@]12CCC=C1N(Cc1cccc3ccccc13)C(=O)[C@H](CC(=O)NCC13CC4CC(CC(C4)C1)C3)C2	none (no result: GPR7 antag, OX1R antag-1, OX1R antag-2, CHO parental Ca)
Cn1sc2ccccc2c1=O	TAAR1 agonist 46.0 (no result: GPR7 antag, OX1R antag-1, OX1R antag-2, CHO parental Ca) | TAAR1 ag confirm inactive | Ga16 ag counter 26.1 | TAAR1 desensitize inactive | Ga16 antag count inactive
C/C(=N\Nc1ccc(S(=O)(=O)N2CCCCC2)cn1)c1cccc(Br)c1	none (no result: GPR7 antag)
O=C(CSCc1ccccc1Br)N/N=C/c1ccc2c(c1)OCO2	none
O=C(N/N=C/c1cc(Br)cc(Cl)c1O)c1ccc2c(c1)OCO2	none (no result: GPR7 antag)
N=C(N)SCc1ccccc1Cl	TAAR1 agonist 72.3 | TAAR1 ag confirm 82.2 | Ga16 ag counter inactive | TAAR1 desensitize 72.6 | Ga16 antag count inactive
Cc1c(Cl)cccc1Nc1nc(N)nc(CN2CCc3ccccc3C2)n1	none
COC(=O)C1=C(C)NC(=S)NC1c1ccc(Br)cc1 (stereo not drawn)	none (no result: GPR7 antag, OX1R antag-1, OX1R antag-2, CHO parental Ca)
O=C(CCC(=O)Nc1ccc(F)cc1)N/N=C/c1ccccc1O	TAAR1 agonist 54 | TAAR1 ag confirm 72 | Ga16 ag counter inactive | TAAR1 desensitize inactive | Ga16 antag count inactive
BrC(=C\c1ccccc1)/C=N/Nc1ccc2nncn2n1	TAAR1 agonist 67.2 | TAAR1 ag confirm 44.4 | Ga16 ag counter 36.9 | TAAR1 desensitize inactive | Ga16 antag count inactive
O=c1[nH]ncc(N/N=C/c2ccccc2)c1Cl	TAAR1 antagonist 78, TAAR1 agonist 64 | TAAR1 ag confirm 92 | Ga16 ag counter inactive | TAAR1 desensitize 93 | Ga16 antag count inactive
Cc1nn(-c2ccccc2)c(Cl)c1C1C(C#N)=C(N)Oc2c1c(C)nn2-c1ccccc1 (stereo not drawn)	TAAR1 agonist 61.3 | TAAR1 ag confirm 57.8 | Ga16 ag counter 34.0 | TAAR1 desensitize inactive | Ga16 antag count 25.3
COc1cc(COc2ccc(-c3nnco3)cc2)ccc1OC(F)F	TAAR1 agonist 47.9 | TAAR1 ag confirm inactive | Ga16 ag counter inactive | TAAR1 desensitize inactive | Ga16 antag count inactive
CC1CCN(S(=O)(=O)c2ccc([N+](=O)[O-])cc2)CC1	none
CCc1nc2c(OCC(=O)c3ccc(F)cc3)cccn2c1N(C)C(=O)c1cccs1	none (no result: GPR7 antag, OX1R antag-1, OX1R antag-2, CHO parental Ca)
CC(C)c1cc(C(=O)NCCc2cccs2)c(N)s1	none (no result: GPR7 antag, OX1R antag-1, OX1R antag-2, CHO parental Ca, TAAR1 antagonist, TAAR1 agonist) | Ga16 ag counter inactive | Ga16 antag count inactive
COc1ccc(C(=O)C(=O)N2CCN(S(=O)(=O)c3cccc4c(N(C)C)cccc34)CC2)cc1OC	none (no result: GPR7 antag, OX1R antag-1, OX1R antag-2, CHO parental Ca)
COc1ccc(OC(=O)NCCc2ccccc2)cc1	TAAR1 agonist 57 | TAAR1 ag confirm 84 | Ga16 ag counter inactive | TAAR1 desensitize 73 | Ga16 antag count inactive

Screens deposited in PubChem BioAssay by The Scripps Research Institute Molecular Screening Center.
